In brackets after ≈: the same amount, converted by molar mass.

13 compounds from ChEMBL document CHEMBL5625173, “Antimycobacterial pyridine carboxamides: From design to in vivo activity” (Eur J Med Chem, 2023) can be followed below.

The subject of data set [1] is Mycolicibacterium smegmatis. The experiment in a line: Antimycobacterial activity against Mycobacterium smegmatis by alamar blue staining based microplate analysis. Type of data set: functional. A digest of the protocol:
(§1)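 Microplate Alamar Blue assay, one of six mycobacterial strains tested (Mtb H37Rv, Mtb H37Ra, M. kansasii, M. avium, M. smegmatis, M. aurum); value reported as MIC.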

The subject of data set [2] is Mycolicibacterium aurum. In words: Antimycobacterial activity against Mycobacterium aurum by alamar blue staining based microplate analysis. The data set is classed as functional. The gist of the method: as §1
A general note: Resazurin is reduced to fluorescent resorufin, in cell work by metabolically active cells.

The nature of data set [3]: Cytotoxicity against human HepG2 cells assessed as inhibition of cell viability. The data set is classed as toxicity, cell-based.
The subject of data set [4] is Mycobacterium tuberculosis. In words: Antimycobacterial activity against Mycobacterium tuberculosis H37Rv by alamar blue staining based microplate analysis. The data set is classed as functional. A digest of the protocol: (§2)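 Microplate Alamar Blue assay. MIC values read at pH 6.6 (neutral). One acidic-pH test at pH 5.6 is footnoted separately.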
For data set [5], the system named is Mycobacterium avium. In words: Antimycobacterial activity against Mycobacterium avium by alamar blue staining based microplate analysis. The data set is classed as functional. The gist of the method:
as §2

Data set [6] deals with Mycobacterium kansasii. In words: Antimycobacterial activity against Mycobacterium kansasii by alamar blue staining based microplate analysis. The data set is classed as functional. The gist of the method: as §1
In data set [7] the test system is Mycobacterium tuberculosis. In words: Antimycobacterial activity against Mycobacterium tuberculosis H37Ra by alamar blue staining based microplate analysis. The data set is classed as functional. The gist of the method:
as §2

The term MIC denotes the lowest concentration that inhibits growth of the organism. A high value points to weaker potency. For orientation: IC50 means the concentration needed to halve the response being measured. On to `Cc1cc(C(=O)Nc2ccc(C(=O)O)c(O)c2)cc(Cl)n1`, for which the MIC was at least 500 µg/mL in data set [1]; at least 500 µg/mL in data set [2]; 50 µg/mL (≈ 163 µM) in data set [4]; above 100 µg/mL in data set [5]; above 100 µg/mL in data set [6]; 250 µg/mL (≈ 815 µM) in data set [7]. The IC50 in data set [3] is above 1 mM.
As for `O=C(O)c1ccc(NC(=O)c2cccc(C(F)(F)F)n2)cc1`, the MIC in data set [1] was at least 500 µg/mL; in data set [2] it was 62.5 µg/mL (≈ 201 µM); in data set [4], 50 µg/mL (≈ 161 µM); in data set [5] it was above 100 µg/mL; in data set [6], 50 µg/mL (≈ 161 µM); in data set [7] it was 62.5 µg/mL (≈ 201 µM). In addition, the IC50 in data set [3] was above 0.248 mM.
`Cc1cc(C(=O)Nc2cncc(Cl)n2)ccn1`: the minimal inhibitory concentration (MIC) in data set [1] was at least 500 µg/mL; in data set [2], 250 µg/mL (≈ 1010 µM); in data set [4] it was above 100 µg/mL; in data set [5], above 100 µg/mL; in data set [6] it was above 100 µg/mL; in data set [7], at least 500 µg/mL. In addition, the IC50 in data set [3] is above 1 mM.
As to `O=C(Nc1cnccn1)c1ccc(Cl)nc1`, the MIC is at least 250 µg/mL in data set [1]; at least 250 µg/mL in data set [2]; above 100 µg/mL in data set [4]; above 100 µg/mL in data set [5]; above 100 µg/mL in data set [6]; at least 250 µg/mL in data set [7]. Moreover, the IC50 in data set [3] was above 1 mM.
With `O=C(O)c1ccc(NC(=O)c2ccc(Cl)nc2)cc1`, the MIC in data set [1] is at least 500 µg/mL; in data set [2] it was 250 µg/mL (≈ 904 µM); in data set [4], above 100 µg/mL; in data set [5], above 100 µg/mL; in data set [6] it was above 100 µg/mL; in data set [7], 62.5 µg/mL (≈ 226 µM). Besides, the IC50 in data set [3] is above 0.25 mM.
Take `O=C(O)c1ccc(NC(=O)c2ccccn2)cc1`: the MIC in data set [1] is at least 500 µg/mL; in data set [2], 250 µg/mL (≈ 1030 µM); in data set [4] it was above 100 µg/mL; in data set [5] it was above 100 µg/mL; in data set [6] it was above 100 µg/mL; in data set [7], 125 µg/mL (≈ 516 µM). Further, the IC50 in data set [3] was above 0.25 mM.
As for `Cc1cc(C(=O)Nc2cnccn2)ccn1`, the MIC in data set [1] is at least 250 µg/mL; in data set [2] it was at least 250 µg/mL; in data set [4], above 100 µg/mL; in data set [5] it was above 100 µg/mL; in data set [6], above 100 µg/mL; in data set [7] it was at least 250 µg/mL. Also, the IC50 in data set [3] was above 1 mM.
With `O=C(Nc1cncc(Cl)n1)c1ccc(Cl)nc1`, the MIC is at least 500 µg/mL in data set [1]; at least 500 µg/mL in data set [2]; 100 µg/mL (≈ 372 µM) in data set [4]; above 100 µg/mL in data set [5]; above 100 µg/mL in data set [6]; at least 500 µg/mL in data set [7]. Further, in data set [3], the IC50 was above 0.5 mM.
Regarding `NC(=O)c1cnccn1` [PYRAZINAMIDE], the MIC was at least 500 µg/mL in data set [1]; at least 500 µg/mL in data set [2]; above 100 µg/mL in data set [4]; above 100 µg/mL in data set [5]; above 100 µg/mL in data set [6]; at least 500 µg/mL in data set [7]. The IC50 in data set [3] is above 1 mM.
Consider `O=C(Nc1cnccn1)c1ccncc1`, for which the MIC was at least 500 µg/mL in data set [1]; at least 500 µg/mL in data set [2]; above 100 µg/mL in data set [4]; above 100 µg/mL in data set [5]; above 100 µg/mL in data set [6]; at least 500 µg/mL in data set [7]. Besides, in data set [3], the IC50 is above 1 mM.
On to `Nc1ccc(C(=O)O)cc1` [AMINOBENZOIC ACID], for which the MIC in data set [1] is at least 500 µg/mL; in data set [2], 250 µg/mL (≈ 1820 µM); in data set [4] it was above 100 µg/mL; in data set [5], above 100 µg/mL; in data set [6] it was above 100 µg/mL; in data set [7], 250 µg/mL (≈ 1820 µM). In data set [3], the IC50 was above 1 mM.
With `O=C(O)c1ccc(NC(=O)c2cccc(Cl)n2)cc1`, the MIC in data set [1] is at least 500 µg/mL; in data set [2] it was 250 µg/mL (≈ 904 µM); in data set [4], above 100 µg/mL; in data set [5], above 100 µg/mL; in data set [6], above 100 µg/mL; in data set [7], 62.5 µg/mL (≈ 226 µM). The IC50 in data set [3] is above 0.25 mM.
`CO[C@H]1/C=C/O[C@@]2(C)Oc3c(C)c(O)c4c(O)c(c(/C=N/N5CCN(C)CC5)c(O)c4c3C2=O)NC(=O)/C(C)=C\C=C\[C@H](C)[C@H](O)[C@@H](C)[C@@H](O)[C@@H](C)[C@H](OC(C)=O)[C@@H]1C` [RIFAMPIN]: the MIC turned out to be 12.5 µg/mL (≈ 15.2 µM) in data set [1], 0.198 µg/mL (≈ 0.241 µM) in data set [2] and 0.003 µg/mL (≈ 0.00365 µM) in data set [7]. The IC50 in data set [3] is above 0.5 mM.
